Inhibition data for four compounds are collected here from ChEMBL document CHEMBL5325390, “1,2,4-Triazole-3-thione analogues with an arylakyl group at position 4 as metallo-β-lactamase inhibitors” (Bioorg Med Chem, 2022).

One experiment deals with metallo-β-lactamase IMP-1 (Pseudomonas aeruginosa). Nature of the experiment: Inhibition of IMP1 (unknown origin) expressed in Escherichia coli BL21(DE3) assessed as substrate hydrolysis at 100 uM by UV-Vis spectrophotometric analysis relative to control.
Consider `O=C1OC(Cn2c(Cc3ccc4ccccc4c3)n[nH]c2=S)c2ccccc21` (centres undefined), for which the inhibition came to 30%.
The same measure, in the same setting: to `S=c1[nH]nc(-c2cc3ccccc3[nH]2)n1-c1ccc(OCc2ccccc2)cc1` belongs under 30%; to `S=c1[nH]nc(Cc2ccc3ccccc3c2)n1-c1ccc(OCc2ccccc2)cc1`, under 30%.
The same measure, in the same setting: to `S=c1[nH]nc(Cc2ccccc2)n1CCc1ccccc1` belongs under 30%.

The next experiment relates to metallo-β-lactamase VIM-4 (Pseudomonas aeruginosa). Nature of the experiment: Inhibition of VIM-4 (unknown origin) expressed in Escherichia coli BL21(DE3) assessed as substrate hydrolysis at 200 uM by UV-Vis spectrophotometric analysis relative to control.
For the compound `O=C1OC(Cn2c(Cc3ccc4ccccc4c3)n[nH]c2=S)c2ccccc21` (centres undefined), the inhibition is under 50%.
The same measure, in the same setting: to `S=c1[nH]nc(-c2cc3ccccc3[nH]2)n1-c1ccc(OCc2ccccc2)cc1` belongs under 50%; to `S=c1[nH]nc(Cc2ccc3ccccc3c2)n1-c1ccc(OCc2ccccc2)cc1`, under 50%; to `S=c1[nH]nc(Cc2ccccc2)n1CCc1ccccc1`, under 50%.

The next experiment deals with Beta-lactamase VIM-1 (Bacteria) (UniProt Q8GDC1). Briefly: Inhibition of VIM-1 (unknown origin) expressed in Escherichia coli BL21(DE3) assessed as substrate hydrolysis at 200 uM by UV-Vis spectrophotometric analysis relative to control. The method in brief:
(§1)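 Single-point screen at 100 or 200 µM inhibitor against purified MBL (1–70 nM) with 150 µM imipenem or meropenem reporter substrate, 50 mM HEPES pH 7.5, 30 °C. Initial hydrolysis rate read by absorbance at 300 nm and compared with the uninhibited reaction. Triplicate.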
Consider `O=C1OC(Cn2c(Cc3ccc4ccccc4c3)n[nH]c2=S)c2ccccc21` (centres undefined), for which the inhibition is under 50%.
Same read-out and setting: to `S=c1[nH]nc(-c2cc3ccccc3[nH]2)n1-c1ccc(OCc2ccccc2)cc1` belongs under 50%; to `S=c1[nH]nc(Cc2ccc3ccccc3c2)n1-c1ccc(OCc2ccccc2)cc1`, under 50%; to `S=c1[nH]nc(Cc2ccccc2)n1CCc1ccccc1`, under 50%.

Another experiment deals with Metallo-beta-lactamase type 2 (Bacteria) (UniProt C7C422). Nature of the experiment: Inhibition of NDM1 (unknown origin) expressed in Escherichia coli BL21(DE3) assessed as substrate hydrolysis at 100 uM by UV-Vis spectrophotometric analysis relative to control. Put shortly: as §1
Sequence of Metallo-beta-lactamase type 2 (Bacteria) (C7C422 whole entry): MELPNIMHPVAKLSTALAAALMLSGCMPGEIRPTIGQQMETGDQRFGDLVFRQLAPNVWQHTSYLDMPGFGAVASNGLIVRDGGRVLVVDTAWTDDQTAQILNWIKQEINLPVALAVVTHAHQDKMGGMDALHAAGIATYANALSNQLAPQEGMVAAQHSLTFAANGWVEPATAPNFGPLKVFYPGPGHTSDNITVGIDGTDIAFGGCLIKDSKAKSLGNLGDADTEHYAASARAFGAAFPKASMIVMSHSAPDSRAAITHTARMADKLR
As to `O=C1OC(Cn2c(Cc3ccc4ccccc4c3)n[nH]c2=S)c2ccccc21` (centres undefined), the inhibition was under 30%.
Turning to `S=c1[nH]nc(-c2cc3ccccc3[nH]2)n1-c1ccc(OCc2ccccc2)cc1`, the inhibition is under 30%.
The same measure, in the same setting: to `S=c1[nH]nc(Cc2ccc3ccccc3c2)n1-c1ccc(OCc2ccccc2)cc1` belongs under 30%; to `S=c1[nH]nc(Cc2ccccc2)n1CCc1ccccc1`, under 30%.

The next experiment concerns the target Beta-lactamase VIM-1 (Bacteria) (UniProt Q8GDC1). Briefly: Inhibition of VIM-1 (unknown origin) expressed in Escherichia coli BL21(DE3) assessed as substrate hydrolysis at 100 uM by UV-Vis spectrophotometric analysis relative to control. The method in brief: as §1
As to `O=C1OC(Cn2c(Cc3ccc4ccccc4c3)n[nH]c2=S)c2ccccc21` (centres undefined), the inhibition is under 30%.
Still for that read-out and setting: to `S=c1[nH]nc(-c2cc3ccccc3[nH]2)n1-c1ccc(OCc2ccccc2)cc1` belongs under 30%.
Still for that read-out and setting: the same measure for `S=c1[nH]nc(Cc2ccc3ccccc3c2)n1-c1ccc(OCc2ccccc2)cc1`: under 30%.
Same read-out and setting: the same measure for `S=c1[nH]nc(Cc2ccccc2)n1CCc1ccccc1`: under 30%.

The subject of another experiment is metallo-β-lactamase VIM-4 (Pseudomonas aeruginosa). Nature of the experiment: Inhibition of VIM-4 (unknown origin) expressed in Escherichia coli BL21(DE3) assessed as substrate hydrolysis at 100 uM by UV-Vis spectrophotometric analysis relative to control.
With `O=C1OC(Cn2c(Cc3ccc4ccccc4c3)n[nH]c2=S)c2ccccc21` (centres undefined), the inhibition was under 30%.
Still for that read-out and setting: to `S=c1[nH]nc(-c2cc3ccccc3[nH]2)n1-c1ccc(OCc2ccccc2)cc1` belongs under 30%; to `S=c1[nH]nc(Cc2ccc3ccccc3c2)n1-c1ccc(OCc2ccccc2)cc1`, under 30%; to `S=c1[nH]nc(Cc2ccccc2)n1CCc1ccccc1`, under 30%.

Another experiment addresses Metallo-beta-lactamase type 2 (Bacteria) (UniProt C7C422). Briefly: Inhibition of NDM1 (unknown origin) expressed in Escherichia coli BL21(DE3) assessed as substrate hydrolysis at 200 uM by UV-Vis spectrophotometric analysis relative to control. The method in brief:
as §1
For `O=C1OC(Cn2c(Cc3ccc4ccccc4c3)n[nH]c2=S)c2ccccc21` (centres undefined), the inhibition was under 50%.
Still for that read-out and setting: to `S=c1[nH]nc(-c2cc3ccccc3[nH]2)n1-c1ccc(OCc2ccccc2)cc1` belongs under 50%; to `S=c1[nH]nc(Cc2ccc3ccccc3c2)n1-c1ccc(OCc2ccccc2)cc1`, under 50%; to `S=c1[nH]nc(Cc2ccccc2)n1CCc1ccccc1`, under 50%.

The test system of the next experiment is metallo-β-lactamase VIM-2 (Pseudomonas aeruginosa). Briefly: Inhibition of VIM-2 (unknown origin) expressed in Escherichia coli BL21(DE3) assessed as substrate hydrolysis at 200 uM by UV-Vis spectrophotometric analysis relative to control.
Take `O=C1OC(Cn2c(Cc3ccc4ccccc4c3)n[nH]c2=S)c2ccccc21` (centres undefined): the inhibition is under 50%.
Same read-out and setting: the same measure for `S=c1[nH]nc(-c2cc3ccccc3[nH]2)n1-c1ccc(OCc2ccccc2)cc1`: under 50%; for `S=c1[nH]nc(Cc2ccc3ccccc3c2)n1-c1ccc(OCc2ccccc2)cc1`: under 50%.
Turning to `S=c1[nH]nc(Cc2ccccc2)n1CCc1ccccc1`, the inhibition is under 50%.

The next experiment has the same test system. Nature of the experiment: Inhibition of VIM-2 (unknown origin) expressed in Escherichia coli BL21(DE3) assessed as substrate hydrolysis at 100 uM by UV-Vis spectrophotometric analysis relative to control.
Turning to `O=C1OC(Cn2c(Cc3ccc4ccccc4c3)n[nH]c2=S)c2ccccc21` (centres undefined), the inhibition was under 30%.
As to `S=c1[nH]nc(-c2cc3ccccc3[nH]2)n1-c1ccc(OCc2ccccc2)cc1`, the inhibition is under 30%.
With `S=c1[nH]nc(Cc2ccc3ccccc3c2)n1-c1ccc(OCc2ccccc2)cc1`, the inhibition is under 30%.
The same measure, in the same setting: the same measure for `S=c1[nH]nc(Cc2ccccc2)n1CCc1ccccc1`: under 30%.

For a further experiment, the system named is metallo-β-lactamase IMP-1 (Pseudomonas aeruginosa). Nature of the experiment: Inhibition of IMP1 (unknown origin) expressed in Escherichia coli BL21(DE3) assessed as substrate hydrolysis at 200 uM by UV-Vis spectrophotometric analysis relative to control.
Take `S=c1[nH]nc(-c2cc3ccccc3[nH]2)n1-c1ccc(OCc2ccccc2)cc1`: the inhibition was under 50%.
Same read-out and setting: the same measure for `S=c1[nH]nc(Cc2ccc3ccccc3c2)n1-c1ccc(OCc2ccccc2)cc1`: under 50%; for `S=c1[nH]nc(Cc2ccccc2)n1CCc1ccccc1`: under 50%.
